# Laboratory results published in ChEMBL document CHEMBL1125205, “Phosphorus-containing inhibitors of HMG-CoA reductase. 2. Synthesis and biological activities of a series of substituted pyridines containing a hydroxyphosphinyl moiety” (J Med Chem, 1991).
# Biological target: T1, 3-hydroxy-3-methylglutaryl-coenzyme A reductase (Rattus norvegicus, UniProt P51639)
# T1 sequence (P51639 whole entry): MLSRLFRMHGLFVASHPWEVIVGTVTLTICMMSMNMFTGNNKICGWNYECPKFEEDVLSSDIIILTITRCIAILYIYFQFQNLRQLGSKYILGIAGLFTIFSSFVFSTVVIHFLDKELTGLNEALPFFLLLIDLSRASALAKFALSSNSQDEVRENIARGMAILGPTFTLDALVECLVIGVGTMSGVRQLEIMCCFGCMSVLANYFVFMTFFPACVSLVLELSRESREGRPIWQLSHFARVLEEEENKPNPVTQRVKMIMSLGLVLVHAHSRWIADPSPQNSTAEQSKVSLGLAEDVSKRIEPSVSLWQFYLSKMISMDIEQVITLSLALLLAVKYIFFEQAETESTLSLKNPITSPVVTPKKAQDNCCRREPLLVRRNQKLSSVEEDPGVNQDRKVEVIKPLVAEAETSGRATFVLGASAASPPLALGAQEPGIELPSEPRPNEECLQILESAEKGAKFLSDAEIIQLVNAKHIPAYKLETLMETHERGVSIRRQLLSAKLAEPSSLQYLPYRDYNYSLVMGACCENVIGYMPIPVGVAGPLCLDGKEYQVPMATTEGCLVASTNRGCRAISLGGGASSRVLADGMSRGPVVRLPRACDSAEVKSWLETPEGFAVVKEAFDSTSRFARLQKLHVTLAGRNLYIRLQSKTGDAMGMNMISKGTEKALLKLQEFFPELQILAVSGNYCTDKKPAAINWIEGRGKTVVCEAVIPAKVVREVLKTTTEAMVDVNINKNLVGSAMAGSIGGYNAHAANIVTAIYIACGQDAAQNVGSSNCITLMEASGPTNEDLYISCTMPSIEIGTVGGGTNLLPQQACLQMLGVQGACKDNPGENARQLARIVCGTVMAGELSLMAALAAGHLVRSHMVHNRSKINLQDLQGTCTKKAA
# Assay: In vitro for inhibition of rat HMG-CoA reductase.
# Details: read-out: I50
# How it was run: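 Enzyme source: hepatic microsomes from cholestyramine-fed Sprague-Dawley rats. Final assay conditions: 0.04 M potassium phosphate pH 7.2, KCl, sucrose, EDTA, 10 mM DTT, 1% DMSO, 50-200 µg microsomal protein. Microsomes were preincubated with 2.7 mM NADPH for 15 min at 37 °C, then with compound for 15 min. 100 µM 14C-[D,L]-HMG-CoA was then added for 20 min at 37 °C. Read-out: 14C-mevalonate, corrected by 3H-mevalonate recovery. I50 taken from composite dose-response regressions, 2-5 experiments.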
row,IC50,Structure (SMILES)
1,420 nM,CC(C)c1cc(-c2ccccc2)nc(-c2ccc(F)cc2)c1C#CP(=O)(O)C[C@H](O)CC(=O)O
2,75.6 nM,CC(C)c1nc2c(c(-c3ccc(F)cc3)c1C#CP(=O)(O)C[C@H](O)CC(=O)O)Cc1ccccc1-2
3,44.9 nM,CC(C)c1nc(-c2ccccc2)c(F)c(-c2ccc(F)cc2)c1C#CP(=O)(O)C[C@H](O)CC(=O)O
4,4.6 nM,Cc1c(-c2ccccc2)nc(C2CC2)c(C#CP(=O)(O)C[C@H](O)CC(=O)O)c1-c1ccc(F)cc1
5,52.5 nM,CC(C)c1nc2c(c(-c3ccc(F)cc3)c1C#CP(=O)(O)C[C@H](O)CC(=O)O)CCc1ccccc1-2
6,110 nM,CCc1nc(-c2ccccc2)c(C)c(-c2ccc(F)cc2)c1C#CP(=O)(O)C[C@H](O)CC(=O)O
7,181 nM,CC(C)c1nc(-c2ccccc2)cc(-c2ccc(F)cc2)c1CCP(=O)(O)C[C@H](O)CC(=O)O
8,28.7 nM,CC(C)c1nc(-c2cccc3ccccc23)cc(-c2ccc(F)cc2)c1C#CP(=O)(O)C[C@H](O)CC(=O)O
9,15.6 nM,CC(C)c1nc(-c2ccccc2)c(-c2ccccc2)c(-c2ccc(F)cc2)c1C#CP(=O)(O)C[C@H](O)CC(=O)O
10,1300 nM,Cc1nc(-c2ccccc2)c(C)c(-c2ccc(F)cc2)c1C#CP(=O)(O)C[C@H](O)CC(=O)O

# Further lines, the compound ahead of its results:
row,Structure (SMILES),IC50
1,Cc1c(-c2ccccc2)nc(C(C)C)c(CCP(=O)(O)C[C@H](O)CC(=O)O)c1-c1ccc(F)cc1,9.2 nM
2,CCc1nc(-c2ccccc2)c(C)c(-c2ccc(F)cc2)c1CCP(=O)(O)C[C@H](O)CC(=O)O,79.8 nM
3,CC(C)c1nc(-c2cccc3c2OCO3)cc(-c2ccc(F)cc2)c1C#CP(=O)(O)C[C@H](O)CC(=O)O,84.6 nM
4,CC(C)c1nc(C(c2ccccc2)c2ccccc2)cc(-c2ccc(F)cc2)c1C#CP(=O)(O)C[C@H](O)CC(=O)O,14.9 nM
5,CC(C)c1nc2c(c(-c3ccc(F)cc3)c1/C=C/P(=O)(O)C[C@H](O)CC(=O)O)CCCc1ccccc1-2,1.3 nM
6,CC(C)c1nc2c(c(-c3ccc(F)cc3)c1CCP(=O)(O)C[C@H](O)CC(=O)O)CCCc1ccccc1-2,18.6 nM
7,CC(C)c1nc(C(C)(C)C)cc(-c2ccc(F)cc2)c1CCP(=O)(O)C[C@H](O)CC(=O)O,17.2 nM
8,Cc1nc(-c2ccccc2)c(C)c(-c2ccc(F)cc2)c1CCP(=O)(O)C[C@H](O)CC(=O)O,235 nM
9,CC(C)c1nc(C(C)(C)C)cc(-c2ccc(F)cc2)c1/C=C/P(=O)(O)C[C@H](O)CC(=O)O,3.2 nM
10,CC(C)c1nc(-c2cc(F)c(F)c(F)c2F)cc(-c2ccc(F)cc2)c1C#CP(=O)(O)C[C@H](O)CC(=O)O,8.9 nM
11,Cc1c(-c2ccccc2)nc(C2CC2)c(/C=C/P(=O)(O)C[C@H](O)CC(=O)O)c1-c1ccc(F)cc1,2.5 nM
12,Cc1cc(F)ccc1-c1cc(-c2ccccc2)nc(C(C)C)c1CCP(=O)(O)C[C@H](O)CC(=O)O,115 nM
13,CC(C)c1nc(C23CC4CC(CC(C4)C2)C3)cc(-c2ccc(F)cc2)c1C#CP(=O)(O)C[C@H](O)CC(=O)O,43.8 nM
14,CCc1c(-c2ccccc2)nc(C(C)C)c(C#CP(=O)([O-])C[C@H](O)CC(=O)[O-])c1-c1ccc(F)cc1.[Na+].[Na+],5.6 nM
15,CCc1c(-c2ccccc2)nc(C(C)C)c(CCP(=O)(O)C[C@H](O)CC(=O)O)c1-c1ccc(F)cc1,19.1 nM
16,CC(C)c1nc(-c2ccccc2Cc2ccccc2)cc(-c2ccc(F)cc2)c1C#CP(=O)(O)C[C@H](O)CC(=O)O,62.6 nM

# Species on record: Homo sapiens
# Assay: The compound was tested for inhibition of Cholesterol synthesis from [14C]- Acetate in human skin fibroblasts
# Format: functional
# Details: read-out: I 50
# How it was run: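 Human skin fibroblasts (passage 7-27) were plated at 5 × 10^5 cells/well and cultured 18 h. Sterol synthesis was induced by 24 h in serum-free MEM with 1.0% fatty acid-free BSA. Cells were preincubated with compound for 30 min (DMSO ≤1.0%), then given sodium [1-14C]acetate at 2.0 µCi/mL for 4 h. Label in the extracted cholesterol peak was compared with controls. I50 from composite curves of ≥2 experiments.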
row,Structure (SMILES),IC50
1,CCc1c(-c2ccccc2)nc(C(C)C)c(C#CP(=O)([O-])C[C@H](O)CC(=O)[O-])c1-c1ccc(F)cc1.[Na+].[Na+],6750 nM

# Test system: Rattus norvegicus
# Assay: The compound was tested in vivo for inhibition of Cholesterol Biosynthesis from [14C]- acetate in rat after peroral administration.
# Format: functional
# Details: po
row,Structure (SMILES),ED50
1,CCc1c(-c2ccccc2)nc(C(C)C)c(C#CP(=O)([O-])C[C@H](O)CC(=O)[O-])c1-c1ccc(F)cc1.[Na+].[Na+],4.5 mg/kg

# Species on record: Rattus norvegicus
# Assay: The compound was tested for inhibition of Cholesterol synthesis from [14C]- Acetate in hepatocytes of rats.
# Format: functional
# Details: Hepatocyte, read-out: I 50
# How it was run: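 Rat hepatocytes were freshly isolated by collagenase perfusion, 70-90% viable. Cells were suspended at 5 × 10^6 per 2.0 mL in Tris pH 7.4 incubation medium with cofactors; DMSO was ≤1.0% final. Incubation was with [14C]acetate (2 µCi/mL) for 2.0 h at 37 °C. Lipids were extracted by Bligh-Dyer and the percent of label in the cholesterol peak was compared with controls. I50 from composite curves of two or more studies.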
row,Structure (SMILES),IC50
1,CCc1c(-c2ccccc2)nc(C(C)C)c(C#CP(=O)([O-])C[C@H](O)CC(=O)[O-])c1-c1ccc(F)cc1.[Na+].[Na+],519 nM

# Test system: not listed separately
# Assay: It is the ratio of I50 fibroblasts to that of I50 hepatocytes.
# Format: functional, Hepatocyte
# Details: not given
# How it was run: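 Selectivity is the ratio of I50 in human skin fibroblasts to I50 in freshly isolated rat hepatocytes. Each I50 came from [14C]acetate incorporation into cholesterol, measured as percent inhibition versus controls from composite dose-response data.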
row,Structure (SMILES),Selectivity
1,CCc1c(-c2ccccc2)nc(C(C)C)c(C#CP(=O)([O-])C[C@H](O)CC(=O)[O-])c1-c1ccc(F)cc1.[Na+].[Na+],13
